Results: ChEMBL document CHEMBL3808372, “Identification of quinones as novel PIM1 kinase inhibitors” (Bioorg Med Chem Lett, 2016)

How the values were obtained:
Parameters in all cases: scale not given: the % may be the effect or the level left
[1] = target: Activin receptor type-1B (Homo sapiens) (UniProt P36896); test: Inhibition of human ACVR1B (187 to 505 amino acid residues) expressed in bacterial system assessed as enzyme activity at 10 uM by KINOMEScan assay
In short: (§1)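 Competition binding screen on a 100-kinase KINOMEscan panel, compound tested at a single 10 μM concentration. Primary binding read-out expressed as % Ctrl = (test compound signal − positive control signal)/(negative control signal − positive control signal) × 100, with lower values meaning stronger binding.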

[2] = target: Serine/threonine-protein kinase 32C (Homo sapiens) (UniProt Q86UX6); test: Inhibition of human YANK3 (68 to 486 amino acid residues) expressed in bacterial system assessed as enzyme activity at 10 uM by KINOMEScan assay
In short: (§2)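 Single-concentration competition binding screen (KINOMEscan) across a 100-kinase panel at 10 μM. Primary binding read-out is reported as % of control: (test signal − positive-control signal)/(negative-control signal − positive-control signal) × 100. Lower values indicate stronger binding.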

[3] = target: Dual specificity mitogen-activated protein kinase kinase 2 (Homo sapiens) (UniProt P36507); test: Inhibition of full length human MEK2 assessed as enzyme activity at 10 uM by KINOMEScan assay; in short: as §1
[4] = target: MAP kinase-interacting serine/threonine-protein kinase 1 (Homo sapiens) (UniProt Q9BUB5); test: Inhibition of full length human MKNK1 assessed as enzyme activity at 10 uM by KINOMEScan assay; in short: as §1
[5] = target: Aurora kinase A (Homo sapiens) (UniProt O14965); test: Inhibition of human AURKA (122 to 401 amino acid residues) assessed as enzyme activity at 10 uM by KINOMEScan assay; in short: as §1
[6] = target: Serine/threonine-protein kinase pim-2 (Homo sapiens) (UniProt Q9P1W9); test: Inhibition of human PIM2 (1 to 291 amino acid residues) expressed in bacterial system assessed as enzyme activity at 10 uM by KINOMEScan assay; in short: as §2
[7] = target: RAF proto-oncogene serine/threonine-protein kinase (Homo sapiens) (UniProt P04049); test: Inhibition of human RAF1 (330 to 640 amino acid residues) expressed in bacterial system assessed as enzyme activity at 10 uM by KINOMEScan assay
In short: (§3)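 Commercial KINOMEscan binding panel of 100 kinases, test compound at 10 μM. Results are primary-screen binding interactions expressed as % Ctrl = (test compound signal − positive control signal)/(negative control signal − positive control signal) × 100. Lower % Ctrl means stronger binding.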

[8] = target: ALK tyrosine kinase receptor (Homo sapiens) (UniProt Q9UM73); test: Inhibition of human ALK (1088 to 1409 amino acid residues) assessed as enzyme activity at 10 uM by KINOMEScan assay; in short: as §3
[9] = target: Casein kinase I isoform gamma-2 (Homo sapiens) (UniProt P78368); test: Inhibition of full length human CSNK1G2 expressed in bacterial system assessed as enzyme activity at 10 uM by KINOMEScan assay; in short: as §3
[10] = target: Ephrin type-A receptor 2 (Homo sapiens) (UniProt P29317); test: Inhibition of human EPHA2 (593 to 891 amino acid residues) assessed as enzyme activity at 10 uM by KINOMEScan assay expressed in bacterial system assessed as enzyme activity at 10 uM by KINOMEScan assay; in short: as §3
[11] = target: Tyrosine-protein kinase ABL1 (Homo sapiens) (UniProt P00519); test: Inhibition of human ABL1 kinase phosphorylation (229 to 512 amino acid residues) assessed as enzyme activity at 10 uM by KINOMEScan assay; in short: as §1
[12] = target: Macrophage colony-stimulating factor 1 receptor (Homo sapiens) (UniProt P07333); test: Inhibition of human CSF1R (564 to 939 amino acid residues) assessed as enzyme activity at 10 uM by KINOMEScan assay expressed in bacterial system assessed as enzyme activity at 10 uM by KINOMEScan assay; in short: as §1
[13] = target: Aurora kinase B (Homo sapiens) (UniProt Q96GD4); test: Inhibition of human AURKB (25 to 303 amino acid residues) assessed as enzyme activity at 10 uM by KINOMEScan assay; in short: as §1
[14] = system: Tyrosine-protein kinase ABL1 (Homo sapiens), P00519 [T315I]; test: Inhibition of human ABL1 kinase T315I mutant phosphorylation (229 to 512 amino acid residues) assessed as enzyme activity at 10 uM by KINOMEScan assay; in short: as §1
[15] = target: Tyrosine-protein kinase ZAP-70 (Homo sapiens) (UniProt P43403); test: Inhibition of human ZAP70 (20 to 299 amino acid residues) assessed as enzyme activity at 10 uM by KINOMEScan assay; in short: as §3
[16] = target: Receptor tyrosine-protein kinase erbB-4 (Homo sapiens) (UniProt Q15303); test: Inhibition of human ERBB4 (690 to 994 amino acid residues) assessed as enzyme activity at 10 uM by KINOMEScan assay expressed in bacterial system assessed as enzyme activity at 10 uM by KINOMEScan assay; in short: as §1
[17] = target: Serine/threonine-protein kinase RIO2 (Homo sapiens) (UniProt Q9BVS4); test: Inhibition of human RIOK2 (1 to 313 amino acid residues) assessed as enzyme activity at 10 uM by KINOMEScan assay; in short: as §3
[18] = system: Tyrosine-protein kinase ABL1 (Homo sapiens), P00519 [E255K]; test: Inhibition of human ABL1 kinase E255K mutant phosphorylation (229 to 512 amino acid residues) assessed as enzyme activity at 10 uM by KINOMEScan assay; in short: as §1
[19] = target: Cyclin-dependent kinase 11B (Homo sapiens) (UniProt P21127); test: Inhibition of human CDK11 (1 to 360 amino acid residues) assessed as enzyme activity at 10 uM by KINOMEScan assay expressed in bacterial system assessed as enzyme activity at 10 uM by KINOMEScan assay; in short: as §3
[20] = target: Mitogen-activated protein kinase kinase kinase 9 (Homo sapiens) (UniProt P80192); test: Inhibition of human MLK1 (88 to 426 amino acid residues) expressed in bacterial system assessed as enzyme activity at 10 uM by KINOMEScan assay; in short: as §1
[21] = target: Fibroblast growth factor receptor 2 (Homo sapiens) (UniProt P21802); test: Inhibition of human FGFR2 (457 to 769 amino acid residues) assessed as enzyme activity at 10 uM by KINOMEScan assay expressed in bacterial system assessed as enzyme activity at 10 uM by KINOMEScan assay; in short: as §3
[22] = target: Glycogen synthase kinase-3 beta (Homo sapiens) (UniProt P49841); test: Inhibition of full length human GSK3B assessed as enzyme activity at 10 uM by KINOMEScan assay; in short: as §1
[23] = target: Serine/threonine-protein kinase STK11 (Homo sapiens) (UniProt Q15831); test: Inhibition of full length human LKB1 expressed in bacterial system assessed as enzyme activity at 10 uM by KINOMEScan assay; in short: as §3
[24] = target: Phosphatidylinositol 4,5-bisphosphate 3-kinase catalytic subunit gamma isoform (Homo sapiens) (UniProt P48736); test: Inhibition of human PIK3CG (144 to 1102 amino acid residues) assessed as enzyme activity at 10 uM by KINOMEScan assay; in short: as §2
[25] = target: Testis-specific serine/threonine-protein kinase 1 (Homo sapiens) (UniProt Q9BXA7); test: Inhibition of full length human TSSK1B expressed in bacterial system assessed as enzyme activity at 10 uM by KINOMEScan assay; in short: as §1
Chain of Testis-specific serine/threonine-protein kinase 1 (Homo sapiens) (Q9BXA7 whole entry): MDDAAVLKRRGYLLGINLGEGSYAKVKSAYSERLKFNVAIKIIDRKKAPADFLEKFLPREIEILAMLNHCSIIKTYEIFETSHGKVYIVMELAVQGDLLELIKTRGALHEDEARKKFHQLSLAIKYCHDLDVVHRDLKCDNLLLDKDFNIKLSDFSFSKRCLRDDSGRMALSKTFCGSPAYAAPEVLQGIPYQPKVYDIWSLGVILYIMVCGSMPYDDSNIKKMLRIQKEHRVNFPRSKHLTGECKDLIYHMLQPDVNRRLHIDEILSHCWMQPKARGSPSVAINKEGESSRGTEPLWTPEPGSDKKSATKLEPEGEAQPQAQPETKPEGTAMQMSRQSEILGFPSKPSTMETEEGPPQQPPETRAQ

Chain of Aurora kinase B (Homo sapiens) (Q96GD4 whole entry, the tested form may be a part): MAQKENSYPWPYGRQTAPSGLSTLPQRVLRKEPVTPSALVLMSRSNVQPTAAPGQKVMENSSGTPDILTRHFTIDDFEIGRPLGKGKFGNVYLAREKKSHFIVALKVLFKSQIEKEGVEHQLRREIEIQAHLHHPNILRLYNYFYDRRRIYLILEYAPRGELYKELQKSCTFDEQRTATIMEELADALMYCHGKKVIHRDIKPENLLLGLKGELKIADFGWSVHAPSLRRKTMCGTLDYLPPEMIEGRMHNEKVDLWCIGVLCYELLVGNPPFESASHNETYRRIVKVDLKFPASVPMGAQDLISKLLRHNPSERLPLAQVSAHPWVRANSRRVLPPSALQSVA
Chain of Aurora kinase A (Homo sapiens) (O14965 whole entry, the tested form may be a part): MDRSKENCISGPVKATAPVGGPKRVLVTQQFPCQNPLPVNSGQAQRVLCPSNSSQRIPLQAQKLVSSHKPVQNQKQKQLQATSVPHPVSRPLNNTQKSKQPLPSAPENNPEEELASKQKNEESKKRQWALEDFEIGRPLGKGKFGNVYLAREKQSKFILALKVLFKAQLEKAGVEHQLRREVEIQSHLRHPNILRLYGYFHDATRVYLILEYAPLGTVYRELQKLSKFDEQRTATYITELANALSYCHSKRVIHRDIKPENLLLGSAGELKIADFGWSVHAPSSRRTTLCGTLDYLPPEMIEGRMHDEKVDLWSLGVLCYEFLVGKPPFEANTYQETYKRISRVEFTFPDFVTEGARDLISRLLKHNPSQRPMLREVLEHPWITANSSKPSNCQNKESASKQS
Chain of Phosphatidylinositol 4,5-bisphosphate 3-kinase catalytic subunit gamma isoform (Homo sapiens) (P48736 whole entry, looked up, the tested form may be a part, canonical isoform): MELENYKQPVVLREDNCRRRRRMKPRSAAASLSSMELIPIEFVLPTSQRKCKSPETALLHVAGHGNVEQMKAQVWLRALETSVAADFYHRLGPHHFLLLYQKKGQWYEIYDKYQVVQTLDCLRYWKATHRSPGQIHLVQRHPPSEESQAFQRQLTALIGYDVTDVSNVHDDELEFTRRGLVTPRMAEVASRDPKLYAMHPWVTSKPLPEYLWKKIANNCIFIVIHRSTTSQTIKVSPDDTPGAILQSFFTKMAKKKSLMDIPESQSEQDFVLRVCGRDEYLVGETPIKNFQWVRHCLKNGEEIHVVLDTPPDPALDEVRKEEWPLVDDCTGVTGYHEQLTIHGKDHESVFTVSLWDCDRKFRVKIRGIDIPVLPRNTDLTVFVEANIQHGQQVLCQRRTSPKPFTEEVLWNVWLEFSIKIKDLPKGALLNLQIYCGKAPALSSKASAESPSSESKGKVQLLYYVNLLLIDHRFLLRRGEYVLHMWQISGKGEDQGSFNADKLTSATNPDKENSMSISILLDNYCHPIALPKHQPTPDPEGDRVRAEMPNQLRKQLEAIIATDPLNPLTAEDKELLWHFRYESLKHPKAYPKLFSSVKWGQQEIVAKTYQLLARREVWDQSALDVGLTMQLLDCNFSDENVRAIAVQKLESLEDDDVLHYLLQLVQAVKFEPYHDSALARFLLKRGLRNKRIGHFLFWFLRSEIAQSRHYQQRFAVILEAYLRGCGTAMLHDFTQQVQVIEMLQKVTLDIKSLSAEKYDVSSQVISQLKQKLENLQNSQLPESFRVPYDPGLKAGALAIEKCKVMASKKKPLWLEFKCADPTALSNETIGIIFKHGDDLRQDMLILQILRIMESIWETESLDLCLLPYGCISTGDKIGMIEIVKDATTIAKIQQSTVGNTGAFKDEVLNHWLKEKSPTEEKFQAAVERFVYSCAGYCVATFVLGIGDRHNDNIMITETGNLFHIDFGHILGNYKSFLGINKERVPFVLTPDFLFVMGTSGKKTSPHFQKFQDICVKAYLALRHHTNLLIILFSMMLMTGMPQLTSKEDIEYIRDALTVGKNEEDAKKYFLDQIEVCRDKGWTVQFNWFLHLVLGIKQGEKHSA
Chain of RAF proto-oncogene serine/threonine-protein kinase (Homo sapiens) (P04049 whole entry, the tested form may be a part): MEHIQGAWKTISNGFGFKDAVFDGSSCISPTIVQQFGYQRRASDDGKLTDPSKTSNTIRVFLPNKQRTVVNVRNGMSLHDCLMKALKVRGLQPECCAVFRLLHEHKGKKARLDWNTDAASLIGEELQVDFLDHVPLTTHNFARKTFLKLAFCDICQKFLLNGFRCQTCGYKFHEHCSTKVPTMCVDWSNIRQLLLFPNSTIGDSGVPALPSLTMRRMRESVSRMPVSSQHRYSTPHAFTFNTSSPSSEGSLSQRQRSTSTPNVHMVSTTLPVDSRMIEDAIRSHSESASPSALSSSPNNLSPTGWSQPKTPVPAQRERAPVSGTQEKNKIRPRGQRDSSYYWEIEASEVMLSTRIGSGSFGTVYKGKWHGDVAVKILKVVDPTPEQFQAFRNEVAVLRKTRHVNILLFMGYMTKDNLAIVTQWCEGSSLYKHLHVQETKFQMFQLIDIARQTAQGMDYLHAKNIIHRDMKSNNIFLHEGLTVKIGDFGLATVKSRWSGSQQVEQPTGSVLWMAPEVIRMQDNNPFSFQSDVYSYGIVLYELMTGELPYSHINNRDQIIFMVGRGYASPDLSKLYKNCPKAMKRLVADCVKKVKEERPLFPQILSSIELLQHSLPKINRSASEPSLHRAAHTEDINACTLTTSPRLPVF
Chain of Dual specificity mitogen-activated protein kinase kinase 2 (Homo sapiens) (P36507 whole entry): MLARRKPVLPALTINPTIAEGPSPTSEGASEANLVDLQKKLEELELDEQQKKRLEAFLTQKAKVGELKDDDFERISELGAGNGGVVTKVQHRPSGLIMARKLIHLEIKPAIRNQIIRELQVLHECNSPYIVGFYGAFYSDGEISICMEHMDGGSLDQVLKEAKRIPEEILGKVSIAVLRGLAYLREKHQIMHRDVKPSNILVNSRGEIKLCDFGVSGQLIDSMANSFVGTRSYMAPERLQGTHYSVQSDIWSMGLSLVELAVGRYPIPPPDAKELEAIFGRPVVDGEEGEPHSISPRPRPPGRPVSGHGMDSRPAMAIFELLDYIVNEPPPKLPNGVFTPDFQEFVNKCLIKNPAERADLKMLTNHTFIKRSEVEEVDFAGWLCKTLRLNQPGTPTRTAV
Chain of Mitogen-activated protein kinase kinase kinase 9 (Homo sapiens) (P80192 whole entry, looked up, the tested form may be a part): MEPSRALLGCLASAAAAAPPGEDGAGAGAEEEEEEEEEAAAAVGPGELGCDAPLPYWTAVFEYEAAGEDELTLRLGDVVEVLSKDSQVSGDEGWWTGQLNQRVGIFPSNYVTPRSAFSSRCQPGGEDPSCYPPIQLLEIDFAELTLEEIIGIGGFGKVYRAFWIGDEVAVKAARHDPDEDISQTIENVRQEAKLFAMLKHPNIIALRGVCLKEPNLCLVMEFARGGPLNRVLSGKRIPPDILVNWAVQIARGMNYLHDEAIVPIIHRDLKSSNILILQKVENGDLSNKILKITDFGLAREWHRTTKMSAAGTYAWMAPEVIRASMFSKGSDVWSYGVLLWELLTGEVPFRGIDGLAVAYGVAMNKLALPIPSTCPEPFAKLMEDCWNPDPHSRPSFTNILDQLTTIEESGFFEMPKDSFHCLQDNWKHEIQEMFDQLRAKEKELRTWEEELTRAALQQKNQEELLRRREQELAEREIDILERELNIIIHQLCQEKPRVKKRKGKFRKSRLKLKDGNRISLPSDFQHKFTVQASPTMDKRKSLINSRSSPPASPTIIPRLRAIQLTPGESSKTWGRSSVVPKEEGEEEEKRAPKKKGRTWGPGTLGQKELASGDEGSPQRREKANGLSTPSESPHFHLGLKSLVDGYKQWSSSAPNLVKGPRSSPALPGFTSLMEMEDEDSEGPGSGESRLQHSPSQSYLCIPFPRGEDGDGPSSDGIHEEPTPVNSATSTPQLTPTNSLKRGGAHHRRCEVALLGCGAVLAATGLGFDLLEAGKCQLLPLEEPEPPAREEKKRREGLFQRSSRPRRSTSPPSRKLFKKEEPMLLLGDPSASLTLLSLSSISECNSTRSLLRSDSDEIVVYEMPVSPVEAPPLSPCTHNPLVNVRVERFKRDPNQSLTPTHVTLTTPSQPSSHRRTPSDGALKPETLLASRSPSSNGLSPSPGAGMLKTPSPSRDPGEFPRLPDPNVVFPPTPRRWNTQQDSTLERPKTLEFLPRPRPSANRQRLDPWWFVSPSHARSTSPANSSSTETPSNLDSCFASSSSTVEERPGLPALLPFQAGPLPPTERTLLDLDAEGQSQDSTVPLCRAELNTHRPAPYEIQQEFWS
Chain of Serine/threonine-protein kinase STK11 (Homo sapiens) (Q15831 whole entry, the tested form may be a part, canonical isoform): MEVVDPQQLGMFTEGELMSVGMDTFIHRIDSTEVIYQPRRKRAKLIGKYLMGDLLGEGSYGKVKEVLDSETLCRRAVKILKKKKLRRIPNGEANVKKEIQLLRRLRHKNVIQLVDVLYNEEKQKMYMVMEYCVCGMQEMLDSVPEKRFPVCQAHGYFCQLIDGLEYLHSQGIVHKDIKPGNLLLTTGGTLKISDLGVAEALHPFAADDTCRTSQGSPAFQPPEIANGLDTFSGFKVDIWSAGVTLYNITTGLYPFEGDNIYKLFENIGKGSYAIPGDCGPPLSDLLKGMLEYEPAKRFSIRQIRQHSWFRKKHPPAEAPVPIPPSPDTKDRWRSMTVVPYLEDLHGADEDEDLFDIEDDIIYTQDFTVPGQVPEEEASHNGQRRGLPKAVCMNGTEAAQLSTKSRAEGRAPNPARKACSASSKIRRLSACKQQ

SMILES: O=C1C2=C(C(=O)c3c(O)ccc(O)c31)[C@@H](O)[C@@H](O)[C@@H](O)C2
- Activity [1]: 90%
- Activity [2]: 89%
- Activity [3]: 96%
- Activity [4]: 45%
- Activity [5]: 87%
- Activity [6]: 67%
- Activity [7]: 100%
- Activity [8]: 100%
- Activity [9]: 100%
- Activity [10]: 100%
- Activity [11]: 88%
- Activity [12]: 77%
- Activity [13]: 72%
- Activity [14]: 95%
- Activity [15]: 100%
- Activity [16]: 95%
- Activity [17]: 86%
- Activity [18]: 96%
- Activity [19]: 86%
- Activity [20]: 99%
- Activity [21]: 100%
- Activity [22]: 85%
- Activity [23]: 100%
- Activity [24]: 68%
- Activity [25]: 89%
